Reference: ChEMBL document CHEMBL4002557, “Phenanthrenes from Juncus inflexus with Antimicrobial Activity against Methicillin-Resistant Staphylococcus aureus” (2016)
≈ marks a conversion by molar mass, not a printed value. Calls of active or inactive are those of the source. The rule behind the calls is not given here.

Key:
Type in all cases: functional
Staphylococcus aureus [1] = experiment: Antibacterial activity against methicillin-resistant Staphylococcus aureus ATCC 43300 at 10 mg/ml after 24 hrs by disk diffusion method; settings: for zone of inhibition at 10000 µg/mL: ATCC 43300, 24 h, read-out: DIZ
How it was run: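 Disk diffusion. Pure compounds were diluted to 10 mg/mL in DMSO, and 50 μL was loaded onto 6 mm sterile paper disks. Disks were placed on agar seeded with bacterial suspension (0.5 McFarland, (1−2) × 10^8 CFU/mL), with solvent as negative control. Incubation was 37 °C, 24 h, aerobic. Inhibition-zone diameter was measured including the disk. Done in triplicate.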

Staphylococcus aureus [2] = experiment: Antibacterial activity against methicillin-resistant Staphylococcus aureus ATCC 43300 after 24 hrs by microdilution method; settings: ATCC 43300, 24 h
How it was run: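 Broth microdilution in 96-well plates. DMSO stocks (50 mg/mL) were serially diluted in Mueller-Hinton broth to final 2.5 mg/mL–4.9 μg/mL. Inoculum was 0.5 McFarland, (1−2) × 10^8 CFU/mL. Controls were sterility, DMSO/inoculum negative and vancomycin positive. Incubation was 37 °C, 24 h, aerobic. MIC was the lowest concentration with no visible growth. Run twice in triplicate.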

Staphylococcus aureus [3] = experiment: Antibacterial activity against methicillin-resistant Staphylococcus aureus ATCC 43300 at 5 ug/disk after 24 hrs by disk diffusion method; settings: ATCC 43300, 24 h, read-out: DIZ
Staphylococcus aureus [4] = experiment: Ratio of MIC for methicillin-sensitive Staphylococcus aureus in dark to MIC for methicillin-sensitive Staphylococcus aureus in presence of UVA irradiation

C=Cc1cc2c(cc1C)CCc1c-2ccc(O)c1C
diameter of the inhibition zone (DIZ) (Staphylococcus aureus [1]): inactive

C=Cc1c(C)c(O)cc2c1-c1ccc(OC)c(CO)c1CC2
MIC (Staphylococcus aureus [2]): 100 µg/mL (≈ 337 µM) | zone of inhibition at 10000 µg/mL (Staphylococcus aureus [1]): 7 mm

COC(C)c1cc(O)c(C)c2c1-c1ccc(O)c(C)c1CC2 (racemic)
diameter of the inhibition zone (DIZ) (Staphylococcus aureus [1]): inactive

C=Cc1cc2c(ccc3c(C)c(O)ccc32)cc1C
diameter of the inhibition zone (DIZ) (Staphylococcus aureus [1]): inactive

C=Cc1c(C)c(O)cc2c1ccc1c(C)c(O)ccc12
MIC (Staphylococcus aureus [2]): 25 µg/mL (≈ 94.6 µM) | zone of inhibition at 10000 µg/mL (Staphylococcus aureus [1]): 10 mm

C=C[C@@]1(C)C(=O)C2=C(C[C@H]1O)c1ccc(O)c(C)c1CC2
diameter of the inhibition zone (DIZ) (Staphylococcus aureus [1]): inactive

CN[C@H](CC(C)C)C(=O)N[C@H]1C(=O)N[C@@H](CC(N)=O)C(=O)N[C@H]2C(=O)N[C@H]3C(=O)N[C@H](C(=O)N[C@H](C(=O)O)c4cc(O)cc(O)c4-c4cc3ccc4O)[C@H](O)c3ccc(c(Cl)c3)Oc3cc2cc(c3O[C@@H]2O[C@H](CO)[C@@H](O)[C@H](O)[C@H]2O[C@H]2C[C@](C)(N)[C@H](O)[C@H](C)O2)Oc2ccc(cc2Cl)[C@H]1O [VANCOMYCIN]
zone of inhibition at 5 µg/disc (Staphylococcus aureus [3]): 15.5 mm

COc1cc(-c2cc(=O)c3c(O)cc(O)cc3o2)ccc1O
diameter of the inhibition zone (DIZ) (Staphylococcus aureus [1]): inactive

C=CC1=C(C)C(=O)C=C2c3ccc(O)c(C)c3CC[C@]21O
MIC (Staphylococcus aureus [2]): 12.5 µg/mL (≈ 44.3 µM) | zone of inhibition at 10000 µg/mL (Staphylococcus aureus [1]): 12 mm

Cc1cc2ccc3c(C)c(O)ccc3c2cc1[C@@H]1CC=Cc2c3c(c(C)c(O)c21)CCc1c-3ccc(O)c1C
diameter of the inhibition zone (DIZ) (Staphylococcus aureus [1]): inactive

C=Cc1c(C)c(O)cc2c1CCc1c-2ccc(O)c1C
diameter of the inhibition zone (DIZ) (Staphylococcus aureus [1]): inactive

C=Cc1c(C)c(O)cc2ccc3c(C)c(O)ccc3c12
diameter of the inhibition zone (DIZ) (Staphylococcus aureus [1]): inactive

C=Cc1c(C)c(O)cc2c1-c1ccc(O)c(C)c1CC2
MIC (Staphylococcus aureus [2]): 25 µg/mL (≈ 93.9 µM) | zone of inhibition at 10000 µg/mL (Staphylococcus aureus [1]): 12 mm | Ratio (Staphylococcus aureus [4]): 2

C=Cc1cc(O)cc2c1-c1ccc(O)c(C)c1CC2 [EFFUSOL]
Ratio (Staphylococcus aureus [4]): 16
